The values that follow come from ChEMBL document CHEMBL4311948, “Exploring the Natural Piericidins as Anti-Renal Cell Carcinoma Agents Targeting Peroxiredoxin 1” (J Med Chem, 2019).

For data set [1], the system named is ACHN. Briefly: Cytotoxicity against human ACHN cells assessed as reduction in cell viability measured after 72 hrs by CCK8 assay. It is filed as functional, cell-based. Summed up: (§1)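 Cells were grown in 10% FBS medium: MEM for ACHN, RPMI1640 for OS-RC-2 and 786-O, DMEM for HK-2. They were seeded at 400–800 cells/well in 384-well plates and treated with a range of compound concentrations or solvent control, with sorafenib as positive control. After 72 h, CCK-8 absorbance was read at 450 nm in triplicate, and IC50 was taken from dose-response curves.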

Another data set deals with OS-RC-2. As to the kind of experiment: Cytotoxicity against human OS-RC2 cells assessed as reduction in cell viability measured after 72 hrs by CCK8 assay. Conditions: OS-RC-2, 72 h. It is filed as functional, cell-based. Summed up:
as §1

The subject of another data set is 786-0. As to the kind of experiment: Cytotoxicity against human 786-O cells assessed as reduction in cell viability measured after 72 hrs by CCK8 assay. Conditions: 786-0, 72 h. It is filed as functional, cell-based. Summed up: as §1
The test system of the next data set is HK-2. Briefly: Cytotoxicity against human HK2 cells assessed as reduction in cell viability measured after 72 hrs by CCK8 assay. In kind it is cell-based. Conditions: HK-2, 72 h. The method in brief:
as §1

Data set [2] concerns ACHN. Briefly: Cytotoxicity against human ACHN cells harboring shPRDX1 gene assessed as reduction in cell viability measured after 72 hrs by CCK8 assay. It is filed as functional, cell-based. The method in brief:
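Transfectants were selected with puromycin (1 μg/mL), and knockdown was confirmed by immunoblot. Viability was read by CCK-8 after 72 h of compound exposure in 384-well plates at 400–800 cells/well in MEM with 10% FBS, and IC50 was taken from dose-response curves.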

The test system of data set [3] is ACHN. Briefly: Antitumor activity against human ACHN cells xenografted in Balb/c nu/nu mouse assessed as tumor weight at 50 mg/kg, ip administered once daily for 21 days measured post-last dose by caliper method (reference value: 0.55 +/- 0.13 g). In kind it is functional.
Data set [4] is described as follows: Toxicity in Balb/c nu/nu mouse xenografted with human ACHN cells assessed as effect on survival at 50 mg/kg, ip administered once daily for 21 days. It is filed as organism-based. To be noted: in vivo, 504 h. The method in brief:
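Nude mice (Balb/c nu/nu) bearing ACHN flank xenografts received sorafenib tosylate 50 mg/kg, given as a 10× stock in Cremophor EL diluted in PBS. Treatment alongside PBS control for three weeks. Survival and body weight monitored.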

The nature of data set [5]: Toxicity in Balb/c nu/nu mouse xenografted with human ACHN cells assessed as decrease in body weight at 50 mg/kg, ip administered once daily for 21 days. To be noted: in vivo, 504 h.
Data set [6] has as its system ACHN. Briefly: Down regulation of EGFR mRNA expression in human ACHN cells at 25 to 50 nM measured after 24 hrs by qRT-PCR analysis. It is filed as functional, cell-based.
Data set [7] concerns ACHN. Briefly: Down regulation of SOD2 mRNA expression in human ACHN cells at 25 to 50 nM measured after 24 hrs by qRT-PCR analysis. It is filed as functional, cell-based.
The test system of data set [8] is ACHN. As to the kind of experiment: Down regulation of ETS1 mRNA expression in human ACHN cells at 25 to 50 nM measured after 24 hrs by qRT-PCR analysis. It is filed as functional, cell-based.
Data set [9] relates to ACHN. As to the kind of experiment: Down regulation of HK2 mRNA expression in human ACHN cells at 25 to 50 nM measured after 24 hrs by qRT-PCR analysis. It is filed as functional, cell-based.
Data set [10] has as its system ACHN. Briefly: Down regulation of SLC2A1 mRNA expression in human ACHN cells at 25 to 50 nM measured after 24 hrs by qRT-PCR analysis. In kind it is functional, cell-based.
Data set [11] relates to ACHN. As to the kind of experiment: Down regulation of LDHA mRNA expression in human ACHN cells at 25 to 50 nM measured after 24 hrs by qRT-PCR analysis. In kind it is functional, cell-based.
Data set [12] relates to ACHN. Briefly: Down regulation of MET mRNA expression in human ACHN cells at 25 to 50 nM measured after 24 hrs by qRT-PCR analysis. In kind it is functional, cell-based.
Data set [13] relates to ACHN. Briefly: Down regulation of HIF1A mRNA expression in human ACHN cells at 25 to 50 nM measured after 24 hrs by qRT-PCR analysis. In kind it is functional, cell-based.
Data set [14] has as its system ACHN. As to the kind of experiment: Up regulation of PRDX1 mRNA expression in human ACHN cells at 25 to 50 nM measured after 24 hrs by qRT-PCR analysis. In kind it is functional, cell-based.
Data set [15] has as its target T1, Peroxiredoxin-1 (Homo sapiens) (UniProt Q06830).
T1 sequence (whole entry): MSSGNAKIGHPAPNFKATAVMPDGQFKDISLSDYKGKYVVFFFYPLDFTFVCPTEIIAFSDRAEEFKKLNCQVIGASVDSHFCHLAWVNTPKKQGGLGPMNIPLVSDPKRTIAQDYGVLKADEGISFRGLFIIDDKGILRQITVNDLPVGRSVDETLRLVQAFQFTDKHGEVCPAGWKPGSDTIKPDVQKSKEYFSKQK
Briefly: Activation of PRDX1 in human ACHN cells assessed as reduction in reactive oxygen species level at 25 to 50 nM measured after 24 hrs by Cell-rox reagent-based flow cytometry. Summed up:
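ACHN cells grown 24 h in MEM + 10% FBS, reseeded at 2 × 10^4 cells/well and exposed to 0, 25 or 50 nM for 24 h. Harvested cells loaded with CellROX oxidative stress reagent 5 μM, 30 min at 37 °C in the dark, then read by flow cytometry. shPRDX1 line: stable knockdown selected with puromycin (1 μg/mL) before dosing. Mean ± SD.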

Data set [16] has as its system ACHN. As to the kind of experiment: Selectivity ratio of IC50 for cytotoxicity against human ACHN cells harboring shPRDX1 gene to IC50 for Cytotoxicity against human ACHN cells. In kind it is functional.
Data set [17] relates to ACHN. Briefly: Up regulation of nuclear PRDX1 expression in human ACHN cells at 25 to 50 nM measured after 24 hrs by immunoblot analysis. In kind it is functional, cell-based. The method in brief: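 ACHN cells treated 24 h with 25 or 50 nM, then nuclear and cytosolic extracts prepared. Lysis in RIPA buffer, BCA quantitation, 30–50 μg protein resolved on 10% or 12% gels. Blotted with anti-PRDX1 (1:1000) and β-actin (1:3000), band ratio PRDX1/β-actin reported as fold change. Mean ± SD.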

Data set [18] concerns the target T1, Peroxiredoxin-1 (Homo sapiens). As to the kind of experiment: Induction of PRDX1 nuclear translocation in human ACHN cells at 25 to 50 nM measured after 24 hrs by DAPI staining-based microscopic analysis. In kind it is cell-based. Summed up:
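ACHN cells exposed 24 h to 25 or 50 nM, fixed in 4% paraformaldehyde 10 min and permeabilised with 0.5% Triton X-100. Blocked with 10% FBS, 4 °C, 12 h. Stained with anti-PRDX1 overnight, FITC secondary 2 h RT, DAPI nuclear counterstain. Confocal imaging scored mean fluorescence intensity (n = 9).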

The target in the next data set is T2, Peroxiredoxin-1 (Homo sapiens, UniProt Q06830).
T2 sequence (Q06830 whole entry): T1 sequence (whole entry)
Briefly: Binding affinity to full-length human PRDX1 by surface plasmon resonance analysis. The method in brief: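 Full-length human PRDX1 immobilised on a CM5 chip (Biacore T100). Analyte concentration series diluted in 10 mM Hepes pH 7.4, injected over the protein surface and a protein-free reference surface in a single step.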

The test system of data set [19] is ACHN. Briefly: Antitumor activity against human ACHN cells xenografted in Balb/c nu/nu mouse assessed as tumor weight at 0.8 mg/kg, ip administered once daily for 21 days measured post-last dose by caliper method (reference value: 0.55 +/- 0.13 g). In kind it is functional. Summed up:
(§2)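 Male athymic Balb/c nu/nu mice, four weeks old, acclimatised 1 week. 10^7 ACHN cells in 0.2 mL PBS injected into the right flank. At about 150 mm3, mice randomised into PBS control or 0.8 mg/kg groups, dosed ip daily for three weeks. Tumours measured by caliper (volume = 0.5 × L × W²) with body weight recorded. Endpoint tumour weight, sections stained by H&E and TUNEL. Tissue lysed for immunoblot.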

Data set [20] is described as follows: Toxicity in Balb/c nu/nu mouse xenografted with human ACHN cells assessed as effect on survival at 0.8 mg/kg, ip administered once daily for 21 days. It is filed as organism-based. Conditions: in vivo, 504 h. The method in brief: as §2
Data set [21] can be described thus: Toxicity in Balb/c nu/nu mouse xenografted with human ACHN cells assessed as decrease in body weight at 0.8 mg/kg, ip administered once daily for 21 days. In kind it is organism-based. Conditions: in vivo, 504 h. The method in brief: as §2
For data set [22], the system named is Mus musculus. Briefly: Up regulation of PRDX1 expression in human ACHN cells xenografted Balb/c nu/nu mouse at 0.8 mg/kg, ip administered once daily for 21 days measured post-last dose by immunoblot analysis. In kind it is functional, organism-based. Summed up:
as §2

Data set [23] deals with Mus musculus. Briefly: Up regulation of PRDX1 mRNA expression in human ACHN cells xenografted Balb/c nu/nu mouse at 0.8 mg/kg, ip administered once daily for 21 days measured post-last dose by qRT-PCR analysis. In kind it is functional, organism-based.
Data set [24] concerns ACHN. As to the kind of experiment: Antitumor activity against human ACHN cells xenografted in Balb/c nu/nu mouse assessed as tumor growth inhibition at 0.8 mg/kg, ip administered once daily for 21 days measured post-last dose by TUNEL staining-based assay. It is filed as functional, organism-based. Summed up:
as §2

The subject of data set [25] is ACHN. As to the kind of experiment: Antitumor activity against human ACHN cells xenografted in Balb/c nu/nu mouse assessed as tumor growth inhibition at 0.8 mg/kg, ip administered once daily for 21 days measured post-last dose by H and E staining-based assay. In kind it is functional, organism-based. Summed up: as §2

Activity calls are given as the source filed them. The calls are words filed in the database; no cut-off is given here. Where only a bound is given, the exact number is not on record here.

On to `CNC(=O)c1cc(Oc2ccc(NC(=O)Nc3ccc(Cl)c(C(F)(F)F)c3)cc2)ccn1` [SORAFENIB], for which the IC50 in the data set with ACHN [1] was 3.3 µM; with OS-RC-2, 14 µM; in the data set on 786-0, 13 µM; in the data set on HK-2 it was 2.6 µM; in the data set with ACHN [2] (achn), “Not Active”. Further, the Activity is 0.12 g in the data set on ACHN [3], “Non-Toxic” in data set [4] and “Toxic” in data set [5].
For the molecule `C/C=C(\C)[C@H](O[C@@H]1O[C@H](CO)[C@@H](O)[C@H](O)[C@H]1O)[C@H](C)/C=C(C)/C=C/C/C(C)=C/Cc1nc(OC)c(OC)c(O)c1C`, the IC50 with ACHN [1] was 0.21 µM; in the data set on OS-RC-2, over 100 µM; in the data set with 786-0, over 100 µM; in the data set with HK-2, over 100 µM; with ACHN [2] (Homo sapiens, ACHN, 72 h, read-out: IC50), 0.96 µM. The result with ACHN [6], with ACHN [7], in the data set with ACHN [8], with ACHN [9], in the data set on ACHN [10] and with ACHN [11] was Active. For the same molecule, the result (in the data set on ACHN [12]; in the data set with ACHN [13]; in the data set on ACHN [14]; in [15]; in the data set with ACHN [17]; in data set [18]) was Active. The outcome in the data set on Mus musculus [22] and in the data set with Mus musculus [23] was Active. In addition, in the data set on ACHN [16], the “Ratio IC50” value came out at 4. The same molecule gave a Kd on Peroxiredoxin-1 of 1.83 µM. Also, the Activity is listed as 0.23 g in the data set with ACHN [19], “Non-Toxic” in data set [20] and “Non-Toxic” in [21]. The TGI result in the data set on ACHN [24] and in the data set on ACHN [25] was “Active” in each case.
